Key:
[1] = (§1) Inhibition of CREB-KID/CBP-KIX domain interaction (unknown origin) after 20 hrs by luciferase reporter gene assay; parameters: species or system Homo sapiens
How it was run: (§2)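 Split Renilla luciferase complementation assay: RLucC-KIX and KID-RLucN fusions mixed with graded compound concentrations at 4 °C for 20 h, then residual RLuc activity measured. Stocks in DMSO (one in DMF). IC50 in μM, mean ± SD of at least two independent experiments run in duplicate; top concentration 50 or 100 μM.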

[2] = Inhibition of CREB (unknown origin)-mediated gene transcription in HEK293T cells preincubated for 30 mins followed by forskolin addition measured after 5 hrs by luciferase reporter gene assay; type: cell-based; settings: Homo sapiens, HEK-293T
How it was run: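 HEK 293T cells transfected with CRE-RLuc (RLuc driven by three tandem CRE copies), treated with graded compound concentrations for 30 min, then stimulated with forskolin (10 μM) for another 5 h. Cells lysed and RLuc activity read, normalized to protein (RLU/μg protein). Stocks in DMSO (one in DMF). IC50 in μM, mean ± SD of at least two independent experiments run in triplicate; top concentration 50 or 100 μM.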

[3] = Inhibition of Herpesvirus VP16-CREB (unknown origin)-mediated gene transcription in HEK293T cells by luciferase reporter gene assay; type: cell-based; settings: HEK-293T
How it was run: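 HEK 293T cells cotransfected with VP16-CREB plus CRE-RLuc, treated with graded compound concentrations without forskolin stimulation, then lysed and RLuc activity read and normalized to protein (RLU/μg protein). IC50 in μM, mean ± SD of at least two independent experiments run in triplicate; top concentration 50 or 100 μM.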

HEK-293T [4] = test: Selectivity ratio of IC50 for CREB (unknown origin)-mediated gene transcription in HEK293T cells to IC50 for CREB-KID/CBP-KIX domain interaction (unknown origin); type: cell-based; settings: Homo sapiens
Homo sapiens = organism: Homo sapiens; test: as §1; how it was run: as §2
HEK-293T [5] = test: Selectivity ratio of IC50 for Herpesvirus VP16-CREB (unknown origin)-mediated gene transcription in HEK293T cells to IC50 for CREB (unknown origin)-mediated gene transcription in HEK293T cells; type: cell-based

SMILES: O=[N+]([O-])c1ccc(CNc2ccc(Cl)cc2)c2nonc12
- IC50 [1]: 13.1 µM
- IC50 [2]: > 50 µM

SMILES: O=[N+]([O-])c1cc(NCc2cccc3nonc23)ccc1Cl
- IC50 [1]: > 50 µM
- IC50 [2]: > 50 µM

SMILES: O=[N+]([O-])c1ccc(Nc2ccc(Cl)cc2)c2nonc12
- IC50 [1]: 7.14 µM
- IC50 [2]: 13.7 µM
- IC50 [3]: > 100 µM
- Ratio IC50 (HEK-293T [4]): 2

SMILES: O=C(Nc1ccc(Cl)cc1)c1ccc([N+](=O)[O-])c2nonc12
- IC50 [1]: 0.17 µM
- IC50 [2]: > 50 µM

SMILES: O=[N+]([O-])c1ccc(Sc2ccccn2)c2nonc12
- IC50 [1]: 0.41 µM
- IC50 [2]: 9.42 µM
- IC50 [3]: 13.2 µM

SMILES: Nc1ccc(Nc2ccc(Cl)cc2)c2nonc12
- IC50 [1]: 50 µM
- IC50 [2]: 50 µM
- IC50 [3]: > 50 µM

SMILES: O=[N+]([O-])c1ccc(Sc2cccc[n+]2[O-])c2nonc12
- IC50 [1]: 0.36 µM
- inhibition (Homo sapiens): Dose-dependent effect
- IC50 [2]: 2.09 µM
- IC50 [3]: 6.14 µM
- Ratio IC50 (HEK-293T [5]): 3

Source: ChEMBL document CHEMBL2424539, “Identification, synthesis and evaluation of substituted benzofurazans as inhibitors of CREB-mediated gene transcription” (Bioorg Med Chem Lett, 2013)
